Consider 97 molecules from ChEMBL document CHEMBL4513216, “Probing the Open Global Health Chemical Diversity Library for Multistage-Active Starting Points for Next-Generation Antimalarials” (ACS Infect Dis, 2020).

This data set in a line: Toxicity liver stage against HepG2, at 10uM. Further details: test concentration 10 uM, cell line HepG2-A16-CD81EGFP. It counts as cell-based. Particulars: human, HepG2-A16-CD81EGFP cells; read-out: INHIBITION
An outline of the steps:
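Uninfected HepG2-A16-CD81EGFP cells, 3 × 10^3 per well, 1536-well, plated on prespotted compound at 10 μM final, parasite-free screening media added to match infected plates; puromycin 10 μM positive, DMSO 0.5% negative; run in parallel with 48 h PbLuc assay at 37 °C, 5% CO2; viability by CellTiter-Glo luminescence, normalized to controls.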
For the molecule `CCn1cc2c(n1)CN(Cc1nccs1)CC2COCC1CC1` (configuration not stated), the cytotoxicity at 10 µM was 6.07%.
For `CN1CCOC(CNC(=O)C2(c3ccccc3)CCC2)C1` (configuration not stated), the cytotoxicity at 10 µM stood at 6.17%.
In the case of `Cc1ccc(CN2CC[C@H](O)[C@@H](n3ccc(=O)[nH]c3=O)CC2)cc1`, the cytotoxicity at 10 µM is -22.8%.
In the case of `Cn1cc(C(=O)Nc2ccc3c(c2)N(C(=O)c2ccco2)CC3)nn1`, the cytotoxicity at 10 µM is 0.529%.
Under `O=C(Nc1nncs1)N1CCC(c2ccc(O)cc2)CC1` stands -7.55%; under `O=C(c1cccc2c1OCO2)N1CCCC(n2ccnc2)C1` (configuration not stated), -3.29%; under `O=C1CC2(CCN(c3nncs3)C2)CN1c1cncnc1` (configuration not stated), -0.376%.
As for `Cc1nc(O)cc(CN2C[C@H](NS(=O)(=O)N(C)C)[C@@H](C3CC3)C2)n1`, the figure is -5.01%; as for `Cc1noc(CCCC(=O)N2CCCCC2c2nccs2)n1` (configuration not stated), -87.5%; as for `COc1ccc2c(c1)CCN(CCC(=O)NC1CCCCC1)CC2`, -11.4%.
Under `CCOc1cc(/C=C/c2ncc(C(=O)O)s2)ccc1O` stands 0.241%; under `Cc1cc(C(=O)N2CCCC3(C=Cc4ccccc4O3)CC2)cc(=O)[nH]1` (configuration not stated), 8.06%.
For `O=C([C@@H]1CC[C@@H]2[C@@H](CCN2Cc2cccc(F)c2)O1)N1CCCCO1`, the cytotoxicity at 10 µM was -6.71%.
Under `CCOCCOCc1cccc(CNc2cncc(-n3cccn3)n2)c1` stands 7.74%.
As for `O=C(NCc1ccc(Cl)s1)NCc1nnc2n1CCCCC2`, the figure is -2.06%; as for `CC(C)=CCN1CCN(Cc2nccn2C)[C@H]2CS(=O)(=O)C[C@H]21`, -2.76%; as for `Cc1cc(CN2CCCN(c3ccc(C#N)cc3)CC2)no1`, 2.07%.
As for `COC1COC2(CCN(C(=O)c3cocn3)CC2)C1` (configuration not stated), the figure is 9.64%; as for `CC1(C(=O)NCCc2ccc(F)cc2)CCOCC1`, 5.42%; as for `CC(CNC(=O)c1ccc(F)cc1I)N1CCCC1` (configuration not stated), 1.28%.
As for `CC(C#N)(NC(=O)Cn1cc(I)cn1)C1CC1` (configuration not stated), the cytotoxicity at 10 µM stood at 15.2%.
Under `CC(C)c1nccn1-c1cncc(C2CCCN(C3CCCCC3)C2)n1` (configuration not stated) stands -9.97%; under `c1ccc(-c2nc(CCNC3CCOC4(CCOCC4)C3)no2)cc1` (configuration not stated), 4.47%.
As for `CC(=O)Nc1nc(CN2CCn3c(nnc3C3CC3)C2)cs1`, the figure is -7.91%; as for `CN(C)S(=O)(=O)N1CCC(Oc2cccnn2)CC1`, 3.05%.
As for `CS(=O)(=O)NC1CCCN(Cc2ccccn2)C1` (configuration not stated), the figure is 4.74%; as for `Cc1nnc2n1CCN(Cc1ncc(-c3ccc(Cl)cc3)o1)C2`, -17.7%.
As to `COc1cccc(NC(=O)c2cc3c([nH]c2=O)CCCC3=O)c1`, the cytotoxicity at 10 µM was -3.35%.
In the case of `O=C(c1sccc1Br)N(Cc1cccnc1)C1CC1`, the cytotoxicity at 10 µM was -4.07%.
With `CNS(=O)(=O)c1cccc(CNc2ccc(C(F)(F)F)nn2)c1`, the cytotoxicity at 10 µM is -11.4%.
For the molecule `Cc1nccc(N2CC[C@@H]3[C@@H](CCC(=O)N3CCc3ccccc3)C2)n1`, the cytotoxicity at 10 µM worked out at 2.19%.
As for `CC(NC(=O)CN1CCN(c2ccncc2Cl)CC1)c1ccco1` (configuration not stated), the figure is -6.02%; as for `CCCOc1cccc(NC(=O)NC2CCc3nc(C)nn3C2)c1` (configuration not stated), -1.65%.
For `Cc1ccc(C(=O)N2CCN(Cc3nc(C(C)C)no3)CC2)c(=O)[nH]1`, the cytotoxicity at 10 µM is -7.67%.
Under `CC(=O)N1CCC2(C1)CN(C(=O)C1CCOC1)C2` (configuration not stated) stands 4.88%.
As for `COc1ncc(C(=O)NCc2ccccc2)cn1`, the figure is -3.99%; as for `COCCn1cnnc1C(C)NC(=O)c1[nH]c2c(C)cc(C)cc2c1C` (configuration not stated), -9.11%; as for `CC(CO)NC(=O)Nc1ccc(S(C)(=O)=O)nc1` (configuration not stated), -10.2%.
Consider `COc1cccc(S(=O)(=O)N2CCOC(C)(C(N)=O)C2)c1` (configuration not stated), for which the cytotoxicity at 10 µM worked out at 3.08%.
Under `CS(=O)(=O)NCCC1CCCCN1C(=O)NCCc1ccccn1` (configuration not stated) stands -4.24%; under `Cc1cc(NC(=O)CCN2CCCCC2Cn2cncn2)no1` (configuration not stated), 4.23%.
Under `CC(NC(=O)Nc1cccnc1N1CCCC1)c1ccncc1` (configuration not stated) stands -19.3%; under `CC(=O)NCCC(=O)N(C/C=C/c1ccccc1)CCO`, 4.1%.
As for `Cn1cncc1-c1nnc([C@H]2CCN(Cc3ncc[nH]3)C2)o1`, the figure is 1.62%; as for `Cc1nn(-c2ccccc2)nc1C(=O)NCC(c1ccsc1)N(C)C` (configuration not stated), -22.3%; as for `CCn1cc(-c2cc(C(F)F)n3nc(CC(=O)O)nc3n2)cn1`, -9.49%.
For `CCc1nc(C2CCCN2Cc2nc(CCOC)no2)no1` (configuration not stated), the cytotoxicity at 10 µM is -10.8%.
Under `N[C@@H]1c2ccccc2C2(CCN(C(=O)c3ccccc3O)CC2)[C@H]1O` stands 6.38%; under `Cc1noc(C)c1CN1CCCCC1CCc1ccc(O)cc1` (configuration not stated), -2.06%; under `CC(C)NS(=O)(=O)c1cc(C(=O)O)cc(-c2ccccc2CO)c1`, 0.555%.
Under `O=S1(=O)CCC(c2nc(-c3cccc(Br)c3)no2)C1` (configuration not stated) stands 7.51%; under `Cc1ccc(C(=O)NCCCC2(C3OCCO3)CCOCC2)cc1C`, 1.48%.
Consider `CCOCC(=O)NCC1CCN(Cc2ccsc2)CC1`, for which the cytotoxicity at 10 µM amounted to 11.1%.
Regarding `CC(C)c1ccc(CN2CCC3(CCCN(c4nncs4)C3)C2)cc1` (configuration not stated), the cytotoxicity at 10 µM is -1.15%.
As for `CSCC(=O)N1C[C@@H]2CC[C@H]1CN(C1Cc3ccccc3C1)C2`, the figure is -6.08%.
Under `NC1(CN2CCOCC2)CCCCC1` stands 1.72%.
As for `CC1CC2(CCN(C(=O)c3csnn3)CC2)c2ccccc21` (configuration not stated), the figure is -137%; as for `CCN(Cc1ccco1)C(=O)c1cc(OC)c2c(c1)OCCO2`, -4.22%; as for `CC(C(=O)O)N1CCc2onc(-c3ccc(F)c(F)c3)c2C1` (configuration not stated), 14.9%.
Take `Cn1cc(CN2CCCC(c3nccnc3-c3cccc(F)c3)C2)cn1` (configuration not stated): the cytotoxicity at 10 µM is 0.954%.
Turning to `Cc1cc(C(=O)NC2(C#N)CCCC2)c(C)n1-c1cccnc1`, the cytotoxicity at 10 µM was -3.15%.
As for `CC(C)c1nc(CN(C)C(=O)c2ccccc2C2CCNC2)cs1` (configuration not stated), the figure is 4.46%; as for `COc1ccc(-n2cc3nc(N)[nH]cc-3c2=O)cc1`, 6.25%; as for `CC(=O)N1CCC2(CC1)COC(COCc1ccccn1)C2` (configuration not stated), -114%.
Under `Cc1ccsc1C(O)CNC(=O)Cc1ccc(S(=O)(=O)C(C)C)cc1` (configuration not stated) stands -1.21%; under `CCN(CC1CCOC1)C(=O)c1ccc(N(C)C)cc1F` (configuration not stated), 3.54%; under `CCN(CC)C(=O)c1cc(C2CCCN2C)ccn1` (configuration not stated), -3.24%.
As for `C[C@@H]1CN(Cc2ccc(-c3ccncc3)cc2F)CC(C(N)=O)O1` (some centres not stated), the figure is 2.4%.
For `CC(C)C(C)N(C)Cc1nnc(-c2ccco2)o1` (configuration not stated), the cytotoxicity at 10 µM was 2.65%.
Under `Cc1cc(OC(F)F)c(C(=O)N2CCC(N(C)C)CC2)s1` stands 6.9%.
As for `CCc1cnc(CN(C)C(=O)Nc2cnc3c(c2)c(C)nn3C)s1`, the figure is 2.37%.
As for `CCn1nc(C)c(CCn2ccnc2-c2cc3n(n2)CCNC3)c1C`, the figure is 5.15%; as for `CSc1ccc(CNC(=O)NCC(O)c2cccc(F)c2)cc1` (configuration not stated), -6.16%; as for `O=C(c1ccoc1)N1CC[C@@H]2O[C@@H](COCc3ccncc3)CC[C@@H]21`, -80.4%.
Turning to `O=C(Cn1nc(Br)nc1Br)N1CCOCC1`, the cytotoxicity at 10 µM was -1.14%.
Under `FC(F)(F)CCN(Cc1ccon1)C1CCCC1` stands 1.87%.
As for `CC(C)Cc1cc(C(=O)NCc2nnc[nH]2)[nH]n1`, the cytotoxicity at 10 µM is -2.95%.
Under `CN(Cc1ccc(CCC(C)(C)O)cc1)CC1(CO)CC1` stands -4.32%.
As for `Cc1cccc(N2CCN(Cc3nc(CC4CC4)no3)CC2)n1`, the figure is -10.1%; as for `CC(=O)NC1CCN(C(=O)Nc2cccc(C(F)(F)F)c2)CC1`, -6.74%.
As for `COCCN1C(=O)CCC12CCCN(C(=O)NC(C)C)CC2` (configuration not stated), the figure is 1.32%.
As for `Cc1nc(O)c2nnn(C[C@H]3CCCN3C(=O)CCC3CCCC3)c2n1`, the cytotoxicity at 10 µM was 5.02%.
Take `O=C(c1cnccn1)N1C[C@@H]2OCC(=O)N(CC3CCCCC3)[C@@H]2C1`: the cytotoxicity at 10 µM is -4.97%.
Take `COCCNC(=O)[C@@H]1C[C@@H]2CCN(c3ncccn3)C[C@H]2O1`: the cytotoxicity at 10 µM was -2.48%.
As for `Cn1cncc1CN1CCc2nc3sccc3c(=O)n2CC1`, the figure is -3.75%.
As for `CC(C)NC(=O)C1CN(C(N)=O)Cc2ccnn2C1` (configuration not stated), the figure is -8.68%; as for `COC(=O)CNC(=O)CC1COc2ccc(C(=O)N(C)C)cc2N1C` (configuration not stated), -8.8%.
Under `CCNC(=O)[C@@H]1C[C@@H](n2cc(CN(CC)CC)nn2)CN1` stands 0.334%.
On to `CCOC(C)c1nc(CN2CCN(c3ncc(C)cn3)CC2)cs1` (configuration not stated), for which the cytotoxicity at 10 µM is -0.509%.
As for `CC(=O)c1c(C)nn(S(=O)(=O)c2ccc(C)c(C)c2)c1C`, the figure is -8.46%; as for `COCCNc1ccccc1CNC(=O)NCc1cnc(C)s1`, 10.6%.
As for `CN1CCN(Cc2noc(CC3CCc4ccccc43)n2)CC1` (configuration not stated), the figure is -20.1%; as for `CC(=O)Nc1nc(CN2CCOC(Cn3cncn3)C2)cs1` (configuration not stated), -27.5%.
As to `CCS(=O)(=O)NC(CCSC)C(=O)Nc1cc(F)ccc1C` (configuration not stated), the cytotoxicity at 10 µM was found to be 6.29%.
Under `O=C(O)COc1ccc(CN2CCCC(Cc3cccnc3)C2)cc1` (configuration not stated) stands -4.98%.
For `CC(=O)NCCNC(=O)c1nc(C2CC2)n(-c2ccccc2Cl)n1`, the cytotoxicity at 10 µM is 9.74%.
Under `CN1CCCN(S(C)(=O)=O)c2cc(F)ccc21` stands -2.24%.
